# “And” between values parts separate entries of the source, which are not always exact repeats. Identical values can stand only once. The source made the active and inactive calls. No cut-off for these calls is given here.
# Experiments:
# Rattus norvegicus [1] = organism: Rattus norvegicus; test: Effect on half-maximal decrease of DOPA formation in rat limbic regions; In active (no significant effect […]); type: functional; conditions: Limbic system
# Rattus norvegicus [2] = organism: Rattus norvegicus; test: Effect on half-maximal decrease of DOPA formation in rat striatal regions; In active (no significant effect […]); type: functional, organism-based
# Rattus norvegicus [3] = organism: Rattus norvegicus; test: Tested for locomotor activity by measuring accumulated counts/30 min in reserpine-pretreated rats; type: functional
# In short: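 Rats given reserpine 5 mg/kg sc 18 h beforehand, then test drug sc immediately before the session. Motor activity recorded by photocell motility meter as accumulated counts over 30 min, mean ± SEM (n = 3–4). Reserpine controls were used; Student's t test. Injection volume 5 mL/kg at roughly neutral pH.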
# Rattus norvegicus [4] = organism: Rattus norvegicus; test: Tested for locomotor activity by measuring accumulated counts/30 min in reserpine-non-pretreated rats; type: functional
# In short: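 Nonpretreated rats were injected with test drug 5 min before a photocell motility session, and counts were accumulated over 30 min. Activity expressed as percent of saline controls, mean ± SEM (n = 3–5), compared by Student's t test. Injections were 5 mL/kg at approximately neutral pH.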
# Rattus norvegicus [5] = organism: Rattus norvegicus; test: Effect on half-maximal decrease of DOPA formation in rat limbic regions; type: functional; conditions: Limbic system
# Rattus norvegicus [6] = organism: Rattus norvegicus; test: Effect on half-maximal decrease of DOPA formation in rat striatal regions; type: functional
# Rattus norvegicus [7] = test: Effect on half-maximal decrease of DOPA formation in rat limbic regions; In active (no significant decrease at […] sc); type: functional, organism-based; conditions: Limbic system
Structure (SMILES),ED50 (Rattus norvegicus [1]),ED50 (Rattus norvegicus [2]),No. of counts (Rattus norvegicus [3]),No. of counts (Rattus norvegicus [4]),ED50 (Rattus norvegicus [5]),ED50 (Rattus norvegicus [6]),ED50 (Rattus norvegicus [7]),ED50 (Rattus norvegicus [1]; ip)
CCCN(CCC)[C@H]1Cc2cc(O)ccc2C[C@@H]1C,inactive,inactive,35 counts/30 min,89%,–,–,–,–
"CCCN(CCC)[C@@H]1CCc2ccc(OC)cc2C1C (single isomer, unassigned; 5) [listing 1 of 2 here]",–,–,4 counts/30 min,109% and 92%,–,–,–,–
"CCCN[C@@H]1CCc2ccc(O)cc2C1C (single isomer, unassigned; (+))",–,–,59 counts/30 min,–,1.4 µmol/kg,1.2 µmol/kg,–,–
O=C(CCCN1CCC(O)(c2ccc(Cl)cc2)CC1)c1ccc(F)cc1 [HALOPERIDOL],inactive,inactive,–,3%,0.19 µmol/kg,0.19 µmol/kg,–,–
"CCCN(CCC)[C@@H]1CCc2ccc(O)cc2C1C (single isomer, unassigned; 6) [listing 1 of 2 here]",inactive,inactive,–,–,–,–,–,–
CCCN(CCC)[C@@H]1CCc2ccc(O)cc2C1,–,–,46 counts/30 min,–,0.01 µmol/kg,0.01 µmol/kg,–,–
"CCCN(CCC)[C@@H]1CCc2ccc(O)cc2C1C (single isomer, unassigned; 6) [listing 2 of 2 here]",–,–,14 counts/30 min and 17 counts/30 min,126% and 136%,–,–,–,–
"CCCN(CCC)[C@@H]1CCc2ccc(O)cc2C1C (single isomer, unassigned; 10) [listing 1 of 2 here]",inactive,inactive,–,–,–,–,–,–
"CCCN[C@@H]1CCc2ccc(O)cc2C1C (single isomer, unassigned; (-)) [listing 1 of 2 here]",–,–,8 counts/30 min,–,–,–,–,–
CN1CCc2cccc3c2[C@H]1Cc1ccc(O)c(O)c1-3 [APOMORPHINE],–,–,366 counts/30 min,227%,0.04 µmol/kg,0.04 µmol/kg,–,–
CCCN(CCC)[C@H]1Cc2cc(O)ccc2C[C@H]1C,inactive,inactive,331 counts/30 min,119%,11 µmol/kg,7.5 µmol/kg,–,–
"CCCN(CCC)[C@@H]1CCc2ccc(O)cc2C1C (single isomer, unassigned; 10) [listing 2 of 2 here]",–,–,50 counts/30 min and 20 counts/30 min,–,–,–,–,–
"CCCN(CCC)[C@@H]1CCc2ccc(OC)cc2C1C (single isomer, unassigned; 9) [listing 1 of 2 here]",inactive,inactive,–,–,–,–,–,–
CCCN[C@H]1Cc2cc(OC)ccc2CC1C (stereo partly specified),inactive,inactive,–,128%,–,–,–,–
"CCCN(CCC)[C@@H]1CCc2ccc(OC)cc2C1C (single isomer, unassigned; 5) [listing 2 of 2 here]",inactive,inactive,–,–,–,–,inactive,–
CCCN(CCC)[C@H]1Cc2cc(OC)ccc2CC1C (stereo partly specified),inactive,inactive,–,96%,–,–,–,–
"CCCN[C@@H]1CCc2ccc(O)cc2C1C (single isomer, unassigned; (-)) [listing 2 of 2 here]",inactive,inactive,–,–,–,–,–,–
"CCCN(CCC)[C@@H]1CCc2ccc(OC)cc2C1C (single isomer, unassigned; 9) [listing 2 of 2 here]",–,–,–,38% and 28%,–,1.3 µmol/kg,–,0.9 µmol/kg

# From ChEMBL document CHEMBL1123860, “C1- and C3-methyl-substituted derivatives of 7-hydroxy-2-(di-n-propylamino)tetralin: activities at central dopamine receptors” (1987)
